According to ChEMBL document CHEMBL1667826, “Synthesis, modification, and evaluation of (R)-de-O-methyllasiodiplodin and analogs as nonsteroidal antagonists of mineralocorticoid receptor” (Bioorg Med Chem Lett, 2011):
pIC50: −log10 of the molar value.

Legend:
[1] = biological target: T1, Mineralocorticoid receptor (Rattus norvegicus, UniProt P22199); assay: Antagonist activity at rat mineralocorticoid receptor-ligand binding domain expressed in AH109 yeast cells co expressing pGADT7-hSRC-1 by two hybrid assay; format: cell-based; settings: for pIC50: read-out: IC50
T1 sequence (P22199 whole entry): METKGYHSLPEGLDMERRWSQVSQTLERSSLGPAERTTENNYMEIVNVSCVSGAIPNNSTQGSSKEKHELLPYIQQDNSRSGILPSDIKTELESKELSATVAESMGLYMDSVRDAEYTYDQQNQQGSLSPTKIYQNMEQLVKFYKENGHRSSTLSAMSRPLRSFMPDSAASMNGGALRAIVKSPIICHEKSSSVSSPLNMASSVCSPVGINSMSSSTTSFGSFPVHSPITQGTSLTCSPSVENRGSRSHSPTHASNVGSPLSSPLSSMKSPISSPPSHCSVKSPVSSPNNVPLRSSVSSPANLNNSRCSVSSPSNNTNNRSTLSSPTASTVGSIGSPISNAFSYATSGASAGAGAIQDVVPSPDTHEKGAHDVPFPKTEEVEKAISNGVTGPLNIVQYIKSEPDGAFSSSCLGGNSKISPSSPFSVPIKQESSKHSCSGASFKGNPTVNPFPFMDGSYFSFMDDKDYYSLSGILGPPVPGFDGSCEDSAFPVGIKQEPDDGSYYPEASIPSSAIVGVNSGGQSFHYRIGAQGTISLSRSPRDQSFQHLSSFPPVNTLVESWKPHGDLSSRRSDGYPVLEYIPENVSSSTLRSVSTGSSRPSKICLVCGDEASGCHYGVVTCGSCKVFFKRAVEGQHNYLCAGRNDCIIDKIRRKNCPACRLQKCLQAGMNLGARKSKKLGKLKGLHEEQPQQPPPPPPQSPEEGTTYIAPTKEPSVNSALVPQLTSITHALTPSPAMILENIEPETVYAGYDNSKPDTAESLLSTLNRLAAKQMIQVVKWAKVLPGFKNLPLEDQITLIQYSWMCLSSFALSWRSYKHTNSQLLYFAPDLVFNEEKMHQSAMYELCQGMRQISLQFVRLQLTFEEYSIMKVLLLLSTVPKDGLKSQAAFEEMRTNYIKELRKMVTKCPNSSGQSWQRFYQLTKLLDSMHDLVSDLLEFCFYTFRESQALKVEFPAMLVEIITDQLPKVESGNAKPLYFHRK
Method in brief: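 Yeast two-hybrid read-out of corticosterone-stimulated interaction between the MR ligand-binding domain and the SRC1 coactivator. Antagonism of this interaction is expressed as IC50.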

Glucocorticoid receptor = biological target: T2, Glucocorticoid receptor (Homo sapiens, UniProt P04150); assay: Inhibition of glucocorticoid receptor ligand binding domain expressed in HEK293T cells; format: cell-based; settings: hek-293t
T2 sequence (P04150 whole entry): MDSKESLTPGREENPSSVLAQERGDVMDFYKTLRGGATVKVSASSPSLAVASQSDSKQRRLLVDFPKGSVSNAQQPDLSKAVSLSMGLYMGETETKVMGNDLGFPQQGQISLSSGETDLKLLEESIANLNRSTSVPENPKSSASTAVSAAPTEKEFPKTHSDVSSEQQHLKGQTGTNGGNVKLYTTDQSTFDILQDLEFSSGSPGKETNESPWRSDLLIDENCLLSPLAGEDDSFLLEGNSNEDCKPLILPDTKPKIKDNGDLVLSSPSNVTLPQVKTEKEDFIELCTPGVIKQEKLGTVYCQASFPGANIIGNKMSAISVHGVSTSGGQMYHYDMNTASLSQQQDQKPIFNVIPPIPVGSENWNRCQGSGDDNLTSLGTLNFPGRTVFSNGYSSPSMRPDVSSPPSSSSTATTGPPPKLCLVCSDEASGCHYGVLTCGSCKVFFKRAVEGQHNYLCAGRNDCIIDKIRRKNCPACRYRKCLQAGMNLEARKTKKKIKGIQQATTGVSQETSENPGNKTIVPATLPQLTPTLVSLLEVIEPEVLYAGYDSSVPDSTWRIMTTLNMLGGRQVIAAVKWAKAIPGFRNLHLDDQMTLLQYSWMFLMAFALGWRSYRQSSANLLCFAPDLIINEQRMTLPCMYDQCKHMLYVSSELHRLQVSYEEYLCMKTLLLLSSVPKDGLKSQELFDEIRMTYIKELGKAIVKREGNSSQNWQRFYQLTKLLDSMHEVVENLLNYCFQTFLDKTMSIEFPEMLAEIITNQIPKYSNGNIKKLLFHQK
Method in brief: (§1)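 Mammalian one-hybrid assay in HEK293T cells transiently co-transfected with a UAS-TK-Luc reporter, pRL-SV40 and a pGAL4 fusion of the receptor LBD (ERα, GR or PR). The read-out is luciferase, measuring antagonism at each receptor.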

Progesterone receptor = biological target: T3, Progesterone receptor (Homo sapiens, UniProt P06401); assay: Inhibition of progesterone receptor ligand binding domain expressed in HEK293T cells; format: cell-based, HEK-293T; settings: for pIC50: read-out: IC50; for IC50: hek-293t; method in brief: as §1
T3 sequence (P06401 whole entry): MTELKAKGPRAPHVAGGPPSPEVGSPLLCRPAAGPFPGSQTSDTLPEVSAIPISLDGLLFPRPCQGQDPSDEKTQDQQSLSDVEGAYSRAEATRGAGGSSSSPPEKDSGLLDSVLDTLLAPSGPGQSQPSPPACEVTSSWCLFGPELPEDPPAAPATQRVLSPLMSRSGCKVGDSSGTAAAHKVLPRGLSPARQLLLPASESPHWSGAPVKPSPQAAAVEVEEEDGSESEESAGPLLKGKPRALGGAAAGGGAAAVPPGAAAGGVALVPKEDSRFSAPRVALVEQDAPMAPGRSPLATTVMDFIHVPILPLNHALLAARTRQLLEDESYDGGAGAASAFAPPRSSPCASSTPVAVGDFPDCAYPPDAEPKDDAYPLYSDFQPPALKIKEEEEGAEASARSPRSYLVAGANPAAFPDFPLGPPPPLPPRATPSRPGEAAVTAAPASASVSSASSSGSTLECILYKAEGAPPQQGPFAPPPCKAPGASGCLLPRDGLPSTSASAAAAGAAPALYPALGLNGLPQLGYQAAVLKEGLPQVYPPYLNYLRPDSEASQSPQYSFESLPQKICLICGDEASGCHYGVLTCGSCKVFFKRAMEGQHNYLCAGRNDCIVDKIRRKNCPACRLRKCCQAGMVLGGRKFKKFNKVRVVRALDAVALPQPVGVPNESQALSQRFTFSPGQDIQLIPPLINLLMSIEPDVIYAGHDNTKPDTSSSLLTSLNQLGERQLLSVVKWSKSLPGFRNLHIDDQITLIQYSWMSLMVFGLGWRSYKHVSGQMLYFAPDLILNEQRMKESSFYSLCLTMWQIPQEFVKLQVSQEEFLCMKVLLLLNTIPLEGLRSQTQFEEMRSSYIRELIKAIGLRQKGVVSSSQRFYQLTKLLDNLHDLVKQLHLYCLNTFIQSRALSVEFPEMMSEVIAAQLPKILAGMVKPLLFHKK

Estrogen receptor = biological target: T4, Estrogen receptor (Homo sapiens, UniProt P03372); assay: Inhibition of ERalpha ligand binding domain expressed in HEK293T cells; format: cell-based, HEK-293T; settings: for IC50: hek-293t; for pIC50: read-out: IC50; method in brief: as §1
T4 sequence (P03372 whole entry): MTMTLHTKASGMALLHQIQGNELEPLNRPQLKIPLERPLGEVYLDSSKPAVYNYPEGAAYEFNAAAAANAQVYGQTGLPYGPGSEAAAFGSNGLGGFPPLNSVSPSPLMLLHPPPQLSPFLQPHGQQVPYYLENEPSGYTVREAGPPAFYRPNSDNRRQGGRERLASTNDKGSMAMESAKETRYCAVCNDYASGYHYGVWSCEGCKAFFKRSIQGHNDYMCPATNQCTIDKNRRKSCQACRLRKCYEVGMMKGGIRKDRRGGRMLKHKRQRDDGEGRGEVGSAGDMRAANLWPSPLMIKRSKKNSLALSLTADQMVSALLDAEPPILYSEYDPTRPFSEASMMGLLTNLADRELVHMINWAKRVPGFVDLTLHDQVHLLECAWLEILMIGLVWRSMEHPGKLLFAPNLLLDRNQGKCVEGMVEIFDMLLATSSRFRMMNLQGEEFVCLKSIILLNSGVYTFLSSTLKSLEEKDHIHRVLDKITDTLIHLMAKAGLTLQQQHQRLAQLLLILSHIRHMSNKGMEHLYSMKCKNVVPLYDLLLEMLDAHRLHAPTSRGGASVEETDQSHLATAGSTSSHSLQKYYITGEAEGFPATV

CCCCOc1cc2c(c(OCCCC)c1)C(=O)O[C@H](C)CCCCCCC2
IC50 [1]: Not Active

C[C@@H]1CCCCCCCc2cc(OCc3ccccc3)cc(OCc3ccccc3)c2C(=O)O1
IC50 [1]: Not Active

O=C1OCCCCCCCCCc2cc(O)cc(O)c21
IC50 [1]: Not Active

C[C@@H]1CCCCCCCc2cc(OC(=O)c3ccccc3)cc(OC(=O)c3ccccc3)c2C(=O)O1
IC50 [1]: Not Active

CC(=O)Oc1cc2c(c(OC(C)=O)c1)C(=O)OCCCCCCCCC2
IC50 (Glucocorticoid receptor): Not Active
pIC50 (Progesterone receptor): 5.51
IC50 (Estrogen receptor): Not Active
pIC50 [1]: 6.09

O=C1OCCCCCCCCCCc2cc(O)cc(O)c21
IC50 [1]: Not Active

C=CCCC[C@@H](C)OC(=O)c1c(CCC=C)cc(OC)cc1OC
IC50 [1]: Not Active

Cc1ccc(S(=O)(=O)Oc2cc3c(c(OS(=O)(=O)c4ccc(C)cc4)c2)C(=O)O[C@H](C)CCCCCCC3)cc1
pIC50 [1]: 5.19

CC(C)C(=O)Oc1cc2c(c(OC(=O)C(C)C)c1)C(=O)O[C@H](C)CCCCCCC2
IC50 [1]: Not Active

CC(=O)Oc1cc2c(c(OC(C)=O)c1)C(=O)OCCCCCCC2
IC50 (Glucocorticoid receptor): Not Active
IC50 (Progesterone receptor): Not Active
IC50 (Estrogen receptor): Not Active
pIC50 [1]: 6.24

C=CCOc1cc(O)c2c(c1)CCCCCCC[C@@H](C)OC2=O
IC50 [1]: Not Active

COc1cc(O)c2c(c1)CCCCCCC[C@@H](C)OC2=O
IC50 [1]: Not Active

CCCC(=O)Oc1cc2c(c(OC(=O)CCC)c1)C(=O)O[C@H](C)CCCCCCC2
IC50 [1]: Not Active

CCC(=O)Oc1cc2c(c(OC(=O)CC)c1)C(=O)O[C@H](C)CCCCCCC2
pIC50 [1]: 4.50

O=C1OCCCCCCCc2cc(O)cc(O)c21
IC50 [1]: Not Active

COc1cc2c(c(OC)c1)C(=O)O[C@H](C)CCC/C=C/CC2
IC50 [1]: Not Active

C=CCOc1cc2c(c(OCC=C)c1)C(=O)O[C@H](C)CCCCCCC2
IC50 [1]: Not Active

CC(=O)Oc1cc2c(c(OC(C)=O)c1)C(=O)O[C@H](C)CCCCCCC2
IC50 (Glucocorticoid receptor): Not Active
IC50 (Progesterone receptor): Not Active
pIC50 (Estrogen receptor): 5.08
pIC50 [1]: 5.56

O=C1OCCCCCCCCc2cc(O)cc(O)c21
IC50 [1]: Not Active

CCOc1cc2c(c(OCC)c1)C(=O)O[C@H](C)CCCCCCC2
IC50 [1]: Not Active

CC(=O)Oc1cc2c(c(OC(C)=O)c1)C(=O)OCCCCCCCCCC2
IC50 (Glucocorticoid receptor): Not Active
pIC50 (Progesterone receptor): 5.49
pIC50 (Estrogen receptor): < 5.00
pIC50 [1]: 5.54

C[C@@H]1CCCCCCCc2cc(OCc3ccccc3)cc(O)c2C(=O)O1
IC50 [1]: Not Active

CC(=O)Oc1cc2c(c(OC(C)=O)c1)C(=O)OCCCCCCCC2
IC50 (Glucocorticoid receptor): Not Active
IC50 (Progesterone receptor): Not Active
IC50 (Estrogen receptor): Not Active
pIC50 [1]: 5.95

COc1cc2c(c(OC)c1)C(=O)O[C@H](C)CCC/C=C\CC2
pIC50 [1]: 4.78

CCCOc1cc2c(c(OCCC)c1)C(=O)O[C@H](C)CCCCCCC2
IC50 [1]: Not Active

C[C@@H]1CCCCCCCc2cc(OC(=O)c3ccc(Br)cc3)cc(OC(=O)c3ccc(Br)cc3)c2C(=O)O1
IC50 [1]: Not Active

C[C@@H]1CCCCCCCc2cc(OCc3ccc([N+](=O)[O-])cc3)cc(OCc3ccc([N+](=O)[O-])cc3)c2C(=O)O1
IC50 [1]: Not Active

CCOc1cc(O)c2c(c1)CCCCCCC[C@@H](C)OC2=O
IC50 [1]: Not Active

C[C@@H]1CCCCCCCc2cc(O)cc(O)c2C(=O)O1
pIC50 [1]: 5.05

COc1cc(O)cc2c1C(=O)O[C@H](C)CCCCCCC2
IC50 [1]: Not Active

CCCOc1cc(O)c2c(c1)CCCCCCC[C@@H](C)OC2=O
IC50 [1]: Not Active

C[C@@H]1CCCCCCCc2cc(OC(=O)c3ccc(Cl)cc3)cc(OC(=O)c3ccc(Cl)cc3)c2C(=O)O1
IC50 [1]: Not Active

COc1cc2c(c(OC)c1)C(=O)O[C@H](C)CCCCCCC2
IC50 [1]: Not Active
